{
  "source": "ChEMBL document CHEMBL1123648",
  "about": "“Synthesis, chemical reactivity, and antileukemic activity of 5-substituted 6,7-bis(hydroxymethyl)pyrrolo[1,2-c]thiazole biscarbamates and the corresponding sulfoxides and sulfones” (1987)",
  "key": {"[1]": {"assay": "Antileukemic activity against Murine P388 lymphocytic leukemia, body weight difference of the test animals compared to control group B animals at a dose of 100 mg/kg", "type": "functional, Mus musculus", "design": "unit not given here", "method_in_brief": "(§1)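 CD2F1 mice implanted intraperitoneally with ascitic fluid carrying ca. 1×10^6 P388 cells, under the NCI protocol. Dosing was intraperitoneal, starting 24 h after inoculation, then every 24 h for five doses in total. The body weight difference of treated mice is taken against untreated controls. Toxicity day survivors are the mice alive at day five out of those tested.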"}, "[2]": {"assay": "Antileukemic activity against Murine P388 lymphocytic leukemia, body weight difference of the test animals compared to control group B animals at a dose of 12.5 mg/kg", "type": "functional, Mus musculus", "design": "unit not given here", "method_in_brief": "as §1"}, "[3]": {"assay": "Antileukemic activity against Murine P388 lymphocytic leukemia, body weight difference of the test animals compared to control group B animals at a dose of 25 mg/kg", "type": "functional, Mus musculus", "design": "unit not given here", "method_in_brief": "as §1"}, "[4]": {"assay": "Antileukemic activity against Murine P388 lymphocytic leukemia, body weight difference of the test animals compared to control group B animals at a dose of 50 mg/kg", "type": "functional, Mus musculus", "design": "unit not given here", "method_in_brief": "as §1"}, "[5]": {"assay": "Toxicity day survivors expressed as number of animals that survived to day five/ number of test animals under control group B at a dose of 100 mg/kg; 6 survived out of 6", "type": "functional, Mus musculus"}, "[6]": {"assay": "Toxicity day survivors expressed as number of animals that survived to day five/ number of test animals under control group B at a dose of 12.5 mg/kg; 6 survived out of 6", "type": "functional, Mus musculus"}, "[7]": {"assay": "Toxicity day survivors expressed as number of animals that survived to day five/ number of test animals under control group B at a dose of 25 mg/kg; 6 survived out of 6", "type": "functional, Mus musculus"}, "[8]": {"assay": "Toxicity day survivors expressed as number of animals that survived to day five/ number of test animals under control group B at a dose of 50 mg/kg; 6 survived out of 6", "type": "functional, Mus musculus"}, "[9]": {"assay": "Percent increase in life span of test animals compared to untreated tumor-bearing control group B animals at a dose of 100 mg/kg", "type": "functional", "conditions": "Mus musculus"}, "[10]": {"assay": "Percent increase in life span of test animals compared to untreated tumor-bearing control group B animals at a dose of 12.5 mg/kg", "type": "functional", "conditions": "Mus musculus"}, "[11]": {"assay": "Percent increase in life span of test animals compared to untreated tumor-bearing control group B animals at a dose of 25 mg/kg", "type": "functional", "conditions": "Mus musculus"}, "[12]": {"assay": "Percent increase in life span of test animals compared to untreated tumor-bearing control group B animals at a dose of 50 mg/kg", "type": "functional", "conditions": "Mus musculus"}, "[13]": {"system": "P388", "assay": "Log cell population relative to cell population at the beginning of treatment compared to control group B at a dose of 12.5 mg/kg", "type": "functional, Mus musculus"}, "[14]": {"system": "P388", "assay": "Log cell population relative to cell population at the beginning of treatment compared to control group B at a dose of 25 mg/kg", "type": "functional, Mus musculus"}, "[15]": {"system": "P388", "assay": "Log cell population relative to cell population at the beginning of treatment compared to control group B at a dose of 50 mg/kg", "type": "functional, Mus musculus"}, "[16]": {"system": "P388", "assay": "Log cell population relative to cell population at the beginning of treatment compared to control group B at a dose of 100 mg/kg", "type": "functional, Mus musculus"}, "[17]": {"assay": "Antileukemic activity against Murine P388 lymphocytic leukemia, body weight difference of the test animals compared to control group C animals at a dose of 100 mg/kg", "type": "functional, Mus musculus", "design": "unit not given here", "method_in_brief": "as §1"}, "[18]": {"assay": "Antileukemic activity against Murine P388 lymphocytic leukemia, body weight difference of the test animals compared to control group C animals at a dose of 200 mg/kg", "type": "functional, Mus musculus", "method_in_brief": "as §1"}, "[19]": {"assay": "Antileukemic activity against Murine P388 lymphocytic leukemia, body weight difference of the test animals compared to control group C animals at a dose of 25 mg/kg", "type": "functional, Mus musculus", "method_in_brief": "as §1"}, "[20]": {"assay": "Antileukemic activity against Murine P388 lymphocytic leukemia, body weight difference of the test animals compared to control group C animals at a dose of 50 mg/kg", "type": "functional, Mus musculus", "design": "unit not given here", "method_in_brief": "as §1"}, "[21]": {"assay": "Percent increase in life span of test animals compared to untreated tumor-bearing control group C animals at a dose of 100 mg/kg", "type": "functional", "conditions": "Mus musculus"}, "[22]": {"assay": "Percent increase in life span of test animals compared to untreated tumor-bearing control group C animals at a dose of 200 mg/kg", "type": "functional", "conditions": "Mus musculus"}, "[23]": {"system": "P388", "assay": "Log cell population relative to cell population at the beginning of treatment compared to control group C at a dose of 100 mg/kg", "type": "functional, Mus musculus"}, "[24]": {"assay": "Percent increase in life span of test animals compared to untreated tumor-bearing control group C animals at a dose of 25 mg/kg", "type": "functional", "conditions": "Mus musculus"}, "[25]": {"assay": "Percent increase in life span of test animals compared to untreated tumor-bearing control group C animals at a dose of 50 mg/kg", "type": "functional", "conditions": "Mus musculus"}, "[26]": {"assay": "Toxicity day survivors expressed as number of animals that survived to day five/ number of test animals under control group C at a dose of 100 mg/kg; 6 survived out of 6", "type": "functional, Mus musculus"}, "[27]": {"assay": "Toxicity day survivors expressed as number of animals that survived to day five/ number of test animals under control group C at a dose of 200 mg/kg; 6 survived out of 6", "type": "functional, Mus musculus"}, "[28]": {"assay": "Toxicity day survivors expressed as number of animals that survived to day five/ number of test animals under control group C at a dose of 25 mg/kg; 6 survived out of 6", "type": "functional, Mus musculus"}, "[29]": {"assay": "Toxicity day survivors expressed as number of animals that survived to day five/ number of test animals under control group C at a dose of 50 mg/kg; 6 survived out of 6", "type": "functional, Mus musculus"}, "[30]": {"system": "P388", "assay": "Log cell population relative to cell population at the beginning of treatment compared to control group A at a dose of 50 mg/kg", "type": "functional, Mus musculus"}, "[31]": {"system": "P388", "assay": "Log cell population relative to cell population at the beginning of treatment compared to control group C at a dose of 200 mg/kg", "type": "functional, Mus musculus"}, "[32]": {"system": "P388", "assay": "Log cell population relative to cell population at the beginning of treatment compared to control group C at a dose of 25 mg/kg", "type": "functional, Mus musculus"}},
  "data": [
    {"molecule": "Cc1c(COC(=O)NC(C)C)c(COC(=O)NC(C)C)c2n1CS(=O)(=O)C2", "values": [
      {"measurement": "BWD", "setting": "[1]", "result": -4},
      {"measurement": "BWD", "setting": "[2]", "result": -1.1},
      {"measurement": "BWD", "setting": "[3]", "result": -1.8},
      {"measurement": "BWD", "setting": "[4]", "result": -1.8},
      {"measurement": "TDS", "setting": "[5]", "result": 6},
      {"measurement": "TDS", "setting": "[6]", "result": 6},
      {"measurement": "TDS", "setting": "[7]", "result": 6},
      {"measurement": "TDS", "setting": "[8]", "result": 6},
      {"measurement": "ILS at 100 mg/kg", "setting": "[9]", "result": 118, "unit": "%"},
      {"measurement": "ILS at 12.5 mg/kg", "setting": "[10]", "result": 42, "unit": "%"},
      {"measurement": "ILS at 25 mg/kg", "setting": "[11]", "result": 59, "unit": "%"},
      {"measurement": "ILS at 50 mg/kg", "setting": "[12]", "result": 84, "unit": "%"},
      {"measurement": "KE", "setting": "[13]", "result": 0.85},
      {"measurement": "KE", "setting": "[14]", "result": 2.39},
      {"measurement": "KE", "setting": "[15]", "result": 4.71},
      {"measurement": "KE", "setting": "[16]", "result": ">6.77"}
    ]},
    {"molecule": "CNC(=O)OCc1c(COC(=O)NC)c2n(c1C)C[S+]([O-])C2", "note": "(configuration not stated)", "values": [
      {"measurement": "BWD", "setting": "[17]", "result": 0.8},
      {"measurement": "BWD", "setting": "[18]", "result": 0.4},
      {"measurement": "BWD", "setting": "[19]", "result": 0},
      {"measurement": "BWD", "setting": "[20]", "result": 1.1},
      {"measurement": "ILS at 100 mg/kg", "setting": "[21]", "result": 22, "unit": "%"},
      {"measurement": "ILS at 200 mg/kg", "setting": "[22]", "result": 15, "unit": "%"},
      {"measurement": "KE", "setting": "[23]", "result": -0.05},
      {"measurement": "ILS at 25 mg/kg", "setting": "[24]", "result": 13, "unit": "%"},
      {"measurement": "ILS at 50 mg/kg", "setting": "[25]", "result": 13, "unit": "%"},
      {"measurement": "TDS", "setting": "[26]", "result": 6},
      {"measurement": "TDS", "setting": "[27]", "result": 6},
      {"measurement": "TDS", "setting": "[28]", "result": 6},
      {"measurement": "TDS", "setting": "[29]", "result": 6},
      {"measurement": "KE", "setting": "[30]", "result": -0.09},
      {"measurement": "KE", "setting": "[31]", "result": -0.08},
      {"measurement": "KE", "setting": "[32]", "result": -0.09}
    ]}
  ]
}
